Compounds with a hit are over-represented: about 1.2% of the library has one in this group of screens.
CaV13 ICDI inh – Disruptors of the CACNA1D IQ motif to Ca2+-dependent inactivation inhibitor domain association, primary screening, Förster resonance energy transfer in intact living … | HEK cells, CFP/YFP FRET ICDI-IQ, plate reader, 10 min; percent FRET-ratio fall versus neutral wells | inhibition, % at 12.3 µM | hit rate 0.098% among 340,000 | AID 743397;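 active means mean replicate inhibition of at least 30% and at least 1% of replicates passing that level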
ARNT-TACC3 inh – ARNT/TACC3 interaction disruption | AID 623870 | inhibition, % at 9.99 µM | AlphaScreen His-ARNT PAS-B/GST-TACC3 binding, luminescence; TACC3 fragment carries E629A point mutation | Q9Y6A5 | hit rate 0.66% among 390,000;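 active means mean inhibition of replicates at least 50% and at least half of replicates each reaching 50%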
CAL PDZ FP-1 – inhibitors of human CAL PDZ peptide binding | purified CAL PDZ, TMR-peptide fluorescence polarization, 1 h | inhibition, % at 24.9 µM | hit rate 0.92% among 300,000 | AID 602252;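 active means mean inhibition of at least 30% with at least half of replicates also reaching 30%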
CAL PDZ FP-2 – human CAL PDZ-peptide interaction inhibition; purified CAL PDZ, TMR-peptide fluorescence polarization, 1 h; inhibition, % at 20 µM; hit rate 0.02% among 330,000; Q9HD26;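 active means highest replicate inhibition of at least 40%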
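System: tagged CAL PDZ domain. Schedule: 1 h room-temperature incubation prior to read. Signal: fluorescence polarization (mP). Measure: percent inhibition from loss of millipolarization.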
Numbers stand for hits; i = inactive; nt = no result given; + = active, no number.

SMILES | CaV13 ICDI inh | ARNT-TACC3 inh | CAL PDZ FP-1 | CAL PDZ FP-2
O=S(=O)(N[C@H]1CC[C@@H](CCn2cc(-c3ccc(F)cc3)nn2)O[C@H]1CO)c1ccccc1F | nt | i | nt | nt
O=C(O)COc1ccccc1/C=N/NC(=O)c1cc(-c2ccc(F)cc2)nc2ccccc12 | i | 47.0 | i | i
CO[C@@H]1CC[C@H]2CCOc3c(C#N)cccc3C(=O)N(C)[C@@H](C)C(=O)N(C)C[C@H]1O2 | nt | i | nt | nt
Cc1n[nH]c(C)c1S(=O)(=O)N1CCN(S(=O)(=O)c2ccccc2C#N)CC1 | i | i | i | i
Clc1ccc(-c2nsc(N3CCOCC3)n2)c(Cl)c1 | i | i | 62 | i
CO[C@@H]1CN(C)C(=O)c2cc(NC(C)=O)ccc2OC[C@H](C)N(Cc2ccc(F)cc2)C[C@@H]1C | nt | i | nt | nt
C#CCOCCOCCOCCNc1nc(N2CCN(C(=O)[C@H](CCCCN)n3cc([C@@H](N)C(C)CC)nn3)CC2)nc(N2CCN(C(=O)[C@H](Cc3ccc(O)cc3)n3cc([C@@H](N)CC(C)C)nn3)CC2)n1 (stereo partly drawn) | i | 30 | i | i
C[C@@H]1CN([C@H](C)CO)S(=O)(=O)c2ccc(-c3ccncc3)cc2O[C@@H]1CN(C)C | nt | i | nt | nt
CCC(C)(C)NC(=O)C(c1ccc(C)cc1)N(CC1CCCO1)C(=O)CCC(=O)Nc1ccccn1 (stereo not drawn) | i | i | nt | i
COCC(=O)Nc1ccc2c(c1)OC[C@@H](C)N(C(=O)C1CCCC1)C[C@H](C)[C@@H](OC)CN(C)C2=O | nt | i | nt | nt
O=C(CN1C(=O)NC2(CCCCCC2)C1=O)N1CCN(c2ccc(F)cc2)CC1 | i | i | i | i
Cc1cn(C(C)C)c(=O)n(-c2ccccc2)c1=O | i | i | 33 | nt
CSc1cccc(NC(=S)NN(C)C)c1 | i | i | 64 | i
CCCNC(=O)N(C)C[C@@H]1Oc2cc(C#CC(C)(C)O)ccc2S(=O)(=O)N([C@@H](C)CO)C[C@H]1C | nt | i | nt | nt
COc1ccc(-c2cnc3c(c2)C(=O)N([C@@H](C)CO)C[C@@H](C)[C@@H](CN(C)C(=O)Cc2ccccn2)O3)cc1 | nt | i | nt | nt
CCOC(=O)c1ccc(NC(=S)NCCCn2ccnc2)cc1 | i | 35 | nt | i
COc1ccc(NC(=O)c2cc(-c3ccccc3)on2)cc1 | i | i | i | i
O=C(COC(=O)c1cc(=O)c2ccccc2o1)NCc1ccc(Cl)cc1 | i | nt | nt | nt
O=C(O)C1Nc2c(Cl)cc(Cl)cc2C2C=CCC12 (stereo not drawn) | nt | i | nt | i
C[C@@H]1CN([C@H](C)CO)C(=O)c2cc(NS(=O)(=O)c3cn(C)cn3)ccc2O[C@@H](C)CCCCO[C@H]1CN(C)C(=O)Nc1ccc(F)cc1 | nt | i | nt | nt
C[C@H]1CN([C@@H](C)CO)C(=O)c2cccc(NS(=O)(=O)c3ccccc3)c2O[C@@H]1CN(C)C(=O)Nc1ccccc1 | nt | i | nt | nt
C[C@@H]1CCCCO[C@H](CN(C)Cc2ccc(Cl)c(Cl)c2)[C@H](C)CN([C@@H](C)CO)C(=O)c2cc(NC(=O)Nc3ccc(F)cc3)ccc2O1 | i | i | nt | nt
O=C(CCN1N=C(c2ccccc2)CCC1=O)NCCCN1CCOCC1 | i | i | 64 | i
COc1ccc(CCn2nc(C)c([N+](=O)[O-])c2C)cc1 | nt | i | 38 | i
O=c1c2c(nc3c(-c4ccc(Cl)cc4)c[nH]n13)CCC2 | i | 46 | i | i
SMILES | CaV13 ICDI inh | ARNT-TACC3 inh | CAL PDZ FP-1 | CAL PDZ FP-2
O=C(O)c1cc(=S)nc[nH]1 | i | 73 | nt | i
O=C(CSc1nnc(N2CCCC2)n1-c1ccccc1Cl)N1CCN(c2ccccn2)CC1 | i | i | 40 | i
CCOC(=O)C1CCN(C(=O)CCS(=O)(=O)c2ccc3c(c2)n(C)c(=O)c(=O)n3C)CC1 | i | i | 52 | i
CN(Cc1nc2ccccc2[nH]1)C(=O)C1CCC(=O)N(C2CCCC2)C1 (stereo not drawn) | i | i | i | i
O=C(O)CCCC(=O)Nc1ccc(N2CCCC2)cc1 | nt | i | 93 | nt
CNC[C@H]1OCCCC[C@H](C)Oc2ccc(N(C)C)cc2C(=O)N([C@@H](C)CO)C[C@@H]1C | nt | i | nt | nt
Cc1ccc(S(=O)(=O)N(C)C[C@H]2Oc3ccc(NC(=O)C4CCCCC4)cc3C(=O)N([C@@H](C)CO)C[C@@H]2C)cc1 | nt | i | nt | nt
C[C@@H]1CCCCO[C@H](CN(C)C(=O)Nc2ccc(C(F)(F)F)cc2)[C@@H](C)CN([C@@H](C)CO)C(=O)c2cc(NC(=O)Nc3ccccc3)ccc2O1 | nt | i | nt | nt
COc1cc(OC)c(OC)cc1/C=N/NC(=O)c1cc(-c2cccn2C)n[nH]1 | i | i | i | i
COC(=O)CNc1c(-c2ccccn2)nc2ccc(Br)cn12 | i | 62.2 | i | i
Cc1noc(C)c1S(=O)(=O)N(C)C[C@@H]1OCCCC[C@@H](C)Oc2ccc(NC(=O)NC(C)C)cc2C(=O)N([C@@H](C)CO)C[C@H]1C | nt | i | nt | nt
CC(=O)N1CCc2cc(S(=O)(=O)NCc3ccc(C)cc3)ccc21 | i | i | i | i
CSc1ccc(Cn2c(C)c(C(=O)NCCC#N)sc2=O)cc1 | 34 | nt | nt | nt
CC1c2cccn2CCN1S(=O)(=O)c1ccc(F)cc1 (stereo not drawn) | i | i | 73.8 | i
O=C1c2ccccc2C(=O)N1CCCn1ccnc1 | i | i | i | i
Cc1ccc2c(c1)N(C(=O)CCC(=O)NCCCN1CCOCC1)CC(C)O2 (stereo not drawn) | 47.5 | i | nt | i
Cc1[nH]n(-c2ccccc2)c(=O)c1/C=N/n1c(C)nc2ccccc2c1=O | i | 30.8 | i | i
Cc1ccc(C(=O)NCCCn2ccnc2)cc1C | i | nt | nt | nt
COc1cccc(NC(=O)CCC(=O)Nc2cc(OC)c(NC(=O)c3cccs3)cc2OC)c1 | i | 49.8 | i | i
CN(C)CC(=O)N[C@@H]1CC[C@@H](CC(=O)NCCN2CCCCC2)O[C@H]1CO | nt | i | nt | nt
Cc1ccccc1NNC(=O)C(=O)NNc1ccccc1C | i | i | 32.8 | i
CCNC(=O)C[C@@H]1CC[C@@H]2[C@H](COC[C@H](O)CN2C(=O)C2CC2)O1 | nt | i | nt | nt
COc1ccc(OC)c(C(=O)COC(=O)c2cccnc2SC)c1 | i | i | 35 | i
Cc1ncc(CO)c(/C=N/N=C/c2ccccc2O)c1O | i | i | i | i
C[C@H](CO)N1C[C@H](C)[C@H](CN(C)Cc2cncnc2)Oc2ncc(/C=C/c3ccccc3)cc2C1=O | nt | i | nt | nt
SMILES | CaV13 ICDI inh | ARNT-TACC3 inh | CAL PDZ FP-1 | CAL PDZ FP-2
CN(C)c1ccc(NC(=O)CC(NCc2ccccn2)C(=O)O)cc1 (stereo not drawn) | i | 76.9 | i | i
COc1ccc(CN(C)C[C@H]2Oc3c(NS(C)(=O)=O)cccc3C(=O)N([C@@H](C)CO)C[C@H]2C)cc1 | nt | i | nt | nt
COCCN1C(=O)N(c2cccc(OC)c2)C(=O)C1CC(=O)Nc1ccc(OC)cc1 (stereo not drawn) | i | i | i | i
Cc1ccc(NC2CCCN(C(=O)c3ccc4nccnc4c3)C2)cc1C (stereo not drawn) | i | i | i | i
NC(=O)c1c(NC(=O)c2ccccc2)sc2c1CCN(Cc1ccccc1)C2 | + | i | i | i
Cc1c(C(=O)NCc2cccc([N+](=O)[O-])c2)sc(=O)n1Cc1cccc(F)c1 | 63 | nt | nt | nt
CC1=C(C(N)=O)C(c2ccc(Cl)cc2Cl)n2ncnc2N1 (stereo not drawn) | i | i | 38 | i

Screens from PubChem.
